This passage reports IC50 results from ChEMBL document CHEMBL1153366, “Synthesis, discovery and preliminary SAR study of benzofuran derivatives as angiogenesis inhibitors” (Bioorg Med Chem Lett, 2009).

For the first test, the system named is HUVEC. As to the kind of experiment: Antiproliferative activity against HUVEC after 96 hrs by MTT method. It counts as functional, cell-based. To be noted: Homo sapiens. In short, it runs like this:
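HUVECs seeded at 1000 cells/well in 96-well plates and left to attach 20 h. Compound added in 0.1% DMSO at several concentrations, with a carrier-only control. Each concentration run in triplicate. After 96 h exposure, viability was read by MTT and expressed relative to control. IC50 was derived from viability versus concentration.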
`CCOC(=O)/C=C/c1c(C(=O)OCC)oc2ccc(O)cc12` displayed an IC50 of 32.6 µM.

Regarding `CCOC(=O)/C=C/c1c(C)oc2ccc(O)cc12`, half-maximal inhibition (IC50) was put at 27.6 µM.

`CCOC(=O)/C=C/c1oc2ccc(O)cc2c1C` came in with a half-maximal inhibitory concentration (IC50) of more than 50 µM.

With `CCOC(=O)/C=C/c1oc2ccc(O)cc2c1C(=O)OCC`, the IC50 stood at 4.3 µM.

The subject of a further test is A549. As to the kind of experiment: Antiproliferative activity against human A549 cells after 96 hrs by MTT method. It counts as functional, cell-based.
Details: not given; call rule not given here
In short, it runs like this:
(§1)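 Cancer cells seeded at 1500 cells/well in 96-well plates and allowed 20 h to attach. They were then exposed to compound in 0.1% DMSO over a range of concentrations, with an equal volume of carrier as control, in triplicate. After 96 h, MTT was used to give relative viability. IC50 came from the viability versus concentration relationship.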
On the technique in general: Tetrazolium dyes change colour on reduction, which living cells bring about.
Take `CCOC(=O)/C=C/c1c(C(=O)OCC)oc2ccc(O)cc12`: the IC50 entry was “Not Active”.

For `CCOC(=O)/C=C/c1c(C)oc2ccc(O)cc12`, the 50% inhibitory concentration (IC50) result was “Not Active”.

For the compound `CCOC(=O)/C=C/c1oc2ccc(O)cc2c1C`, the IC50 result was “Not Active”.

Take `CCOC(=O)/C=C/c1oc2ccc(O)cc2c1C(=O)OCC`: the IC50 entry was “Not Active”.

A further test has as its system MCF7. Kind of test: Antiproliferative activity against human MCF7 cells after 96 hrs by MTT method. It counts as functional, cell-based.
Details: not given
In short, it runs like this:
as §1
Take `CCOC(=O)/C=C/c1c(C(=O)OCC)oc2ccc(O)cc12`: the IC50 result was “Not Active”.

For `CCOC(=O)/C=C/c1c(C)oc2ccc(O)cc12`, the IC50 result was “Not Active”.

On to `CCOC(=O)/C=C/c1oc2ccc(O)cc2c1C`, for which the IC50 entry was “Not Active”.

Regarding `CCOC(=O)/C=C/c1oc2ccc(O)cc2c1C(=O)OCC`, the 50% inhibitory concentration (IC50) result is listed as “Not Active”.

For another test, the system named is Bel-7402. Kind of test: Antiproliferative activity against human Bel7402 cells after 96 hrs by MTT method. It counts as functional, cell-based.
Details: not given
In short, it runs like this:
as §1
With `CCOC(=O)/C=C/c1c(C(=O)OCC)oc2ccc(O)cc12`, the IC50 entry was “Not Active”.

`CCOC(=O)/C=C/c1c(C)oc2ccc(O)cc12`: the IC50 entry is recorded as “Not Active”.

In the case of `CCOC(=O)/C=C/c1oc2ccc(O)cc2c1C`, the concentration for half-maximal inhibition (IC50) result is given as “Not Active”.

In the case of `CCOC(=O)/C=C/c1oc2ccc(O)cc2c1C(=O)OCC`, the IC50 result was “Not Active”.

As usually defined, the IC50 is the concentration that gives 50% inhibition. Higher therefore signals weaker potency.
